Assay results published in ChEMBL document CHEMBL1138835, “Inhibitors of multiple mutants of Plasmodium falciparum dihydrofolate reductase and their antimalarial activities” (J Med Chem, 2004).

Tests used:
[1] = biological target: Bifunctional dihydrofolate reductase-thymidylate synthase (Plasmodium falciparum K1, UniProt P13922, C59R/I164L/S108N); assay: Binding affinity towards mutant dihydrofolate reductase (C59R+S108N+I164L DHFR) of Plasmodium falciparum
[2] = biological target: Bifunctional dihydrofolate reductase-thymidylate synthase (Plasmodium falciparum K1, UniProt P13922, C59R/N51I/S108N); assay: Binding affinity towards mutant dihydrofolate reductase (N51I+C59R+S108N DHFR) of Plasmodium falciparum
Chain of Bifunctional dihydrofolate reductase-thymidylate synthase (Plasmodium falciparum K1, UniProt P13922, C59R/N51I/S108N) (P13922 whole entry, looked up, stated change not applied): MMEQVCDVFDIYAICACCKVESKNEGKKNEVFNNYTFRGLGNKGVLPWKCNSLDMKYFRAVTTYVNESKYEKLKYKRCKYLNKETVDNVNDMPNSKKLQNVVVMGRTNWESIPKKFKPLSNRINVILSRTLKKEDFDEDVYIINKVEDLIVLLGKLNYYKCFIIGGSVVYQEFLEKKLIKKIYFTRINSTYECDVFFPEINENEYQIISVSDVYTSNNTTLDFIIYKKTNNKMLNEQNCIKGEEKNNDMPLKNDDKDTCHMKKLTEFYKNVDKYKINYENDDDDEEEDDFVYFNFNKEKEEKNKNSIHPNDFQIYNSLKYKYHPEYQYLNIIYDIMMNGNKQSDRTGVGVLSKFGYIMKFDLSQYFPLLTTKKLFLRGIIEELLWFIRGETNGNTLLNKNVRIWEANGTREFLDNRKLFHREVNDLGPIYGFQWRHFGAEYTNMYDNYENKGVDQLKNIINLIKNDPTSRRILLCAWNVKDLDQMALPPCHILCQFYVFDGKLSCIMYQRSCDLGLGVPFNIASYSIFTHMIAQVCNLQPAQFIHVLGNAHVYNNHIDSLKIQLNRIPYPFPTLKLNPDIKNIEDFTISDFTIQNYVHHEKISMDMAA

[3] = biological target: Bifunctional dihydrofolate reductase-thymidylate synthase (Plasmodium falciparum K1, UniProt P13922); assay: Binding affinity towards wild-type dihydrofolate reductase of Plasmodium falciparum.
Chain of Bifunctional dihydrofolate reductase-thymidylate synthase (Plasmodium falciparum K1, UniProt P13922) (P13922 whole entry): as the sequence (P13922 whole entry, looked up, stated change not applied) above

[4] = tested on: Bifunctional dihydrofolate reductase-thymidylate synthase (Plasmodium falciparum K1), P13922 [UNDEFINED MUTATION]; assay: Ratio of binding affinity for mutant (C59R+S108N+I164L) to that of wild type dihydrofolate reductase
Chain of Bifunctional dihydrofolate reductase-thymidylate synthase (Plasmodium falciparum K1), P13922 [UNDEFINED MUTATION] (P13922 whole entry, looked up, stated change not applied): as above
How it was run: (§1)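 Each ratio is Ki for the mutant PfDHFR divided by Ki for wild-type PfDHFR. The recombinant enzymes were expressed in E. coli BL21(DE3)pLysS and purified on methotrexate-Sepharose. Ki was derived assuming inhibitors compete with substrate binding.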

[5] = biological target: Bifunctional dihydrofolate reductase-thymidylate synthase (Plasmodium falciparum K1) (UniProt P13922); assay: Ratio of binding affinity for mutant (N51I+C59R+S108N) to that of wild type dihydrofolate reductase; how it was run: as §1
Chain of Bifunctional dihydrofolate reductase-thymidylate synthase (Plasmodium falciparum K1) (P13922 whole entry, looked up): as the sequence (P13922 whole entry, looked up, stated change not applied) above

[6] = tested on: Bifunctional dihydrofolate reductase-thymidylate synthase (Plasmodium falciparum K1), P13922 [UNDEFINED MUTATION]; assay: Ratio of binding affinity for mutant (N51I+C59R+S108N+I164L) to that of wild type dihydrofolate reductase; how it was run: as §1
[7] = biological target: Bifunctional dihydrofolate reductase-thymidylate synthase (Plasmodium falciparum K1, UniProt P13922, C59R/I164L/N51I/S108N); assay: Binding affinity towards mutant dihydrofolate reductase (N51I+C59R+S108N+I164L DHFR) of Plasmodium falciparum
Chain of Bifunctional dihydrofolate reductase-thymidylate synthase (Plasmodium falciparum K1, UniProt P13922, C59R/I164L/N51I/S108N) (P13922 whole entry, looked up, stated change not applied): as above

[8] = tested on: KB; assay: In vitro cytotoxicity against Plasmodium falciparum infected KB cell line; format: functional, cell-based; conditions: Homo sapiens
How it was run: (§2)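 Cytotoxicity (IC50, μM) run against three mammalian lines: Vero (African green monkey kidney fibroblasts), KB (human epidermoid carcinoma) and BC (human breast cancer). Testing followed the Skehan et al. protocol.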

[9] = tested on: BC; assay: Relative antiplasmodial activity to cytotoxicity in Plasmodium falciparum Csl-2 infected BC cells; format: functional
[10] = tested on: KB; assay: Relative antiplasmodial activity to cytotoxicity in Plasmodium falciparum Csl-2 infected KB cells; format: functional
[11] = tested on: Vero; assay: Relative antiplasmodial activity to cytotoxicity in Plasmodium falciparum Csl-2 infected Vero cells; format: functional
[12] = tested on: BC; assay: Relative antiplasmodial activity to cytotoxicity in Plasmodium falciparum TM4/8.2 infected BC cells; format: functional
[13] = tested on: KB; assay: Relative antiplasmodial activity to cytotoxicity in Plasmodium falciparum TM4/8.2 infected KB cells; format: functional
[14] = tested on: KB; assay: Relative antiplasmodial activity to cytotoxicity in Plasmodium falciparum V1/S infected KB cells; format: functional
[15] = tested on: Vero; assay: Relative antiplasmodial activity to cytotoxicity in Plasmodium falciparum V1/S infected Vero cells; format: functional
[16] = tested on: Vero; assay: Relative antiplasmodial activity to cytotoxicity in Plasmodium falciparum TM4/8.2 infected Vero cells; format: functional
[17] = tested on: BC; assay: In vitro cytotoxicity against BC cell line.; conditions: Homo sapiens
[18] = biological target: Bifunctional dihydrofolate reductase-thymidylate synthase (Plasmodium falciparum K1, UniProt P13922, A16V/S108T); assay: Binding affinity towards mutant dihydrofolate reductase (A16V+S108T DHFR) of Plasmodium falciparum.
Chain of Bifunctional dihydrofolate reductase-thymidylate synthase (Plasmodium falciparum K1, UniProt P13922, A16V/S108T) (P13922 whole entry, looked up, stated change not applied): as above

[19] = tested on: Vero; assay: In vitro cytotoxicity against Plasmodium falciparum infected vero cell line.; format: functional, cell-based; conditions: Chlorocebus sabaeus; how it was run: as §2
[20] = tested on: Bifunctional dihydrofolate reductase-thymidylate synthase (Plasmodium falciparum K1), P13922 [UNDEFINED MUTATION]; assay: Ratio of binding affinity for mutant (A16V+S108T) to that of wild type dihydrofolate reductase; how it was run: as §1

Chain of Bifunctional dihydrofolate reductase-thymidylate synthase (Plasmodium falciparum K1, UniProt P13922, C59R/I164L/S108N) (P13922 whole entry, looked up, stated change not applied): as above

Structure (SMILES)	Ki [1]	Ki [2]	Ki [3]	Ratio [4]	Ratio [5]	Ratio [6]	Ki [7]	IC50 [8]	Safety ratio [9]	Safety ratio [10]	Safety ratio [11]	Safety ratio [12]	Safety ratio [13]	Safety ratio [14]	Safety ratio [15]	Safety ratio [16]	IC50 [17]	Ki [18]	IC50 [19]	Ratio [20]
CCc1nc(N)nc(N)c1-c1ccc2c(c1)OCO2	121 nM	8.3 nM	1.1 nM	110	7.5	244	269 nM	–	–	–	–	–	–	–	–	–	–	–	–	–
Nc1nc(N)c(-c2ccccc2)c(CCCc2ccccc2)n1	1.9 nM	1.1 nM	0.5 nM	3.8	2.2	9.4	4.7 nM	150000 nM	92.6	55.6	>18.5	1191	714	17.4	>5.8	>238	250000 nM	–	–	–
CCc1nc(N)nc(N)c1-c1ccc(Cl)c(Cl)c1 [ETOPRINE]	41 nM	3.1 nM	1 nM	41	3.1	53	53 nM	–	–	–	–	–	–	–	–	–	–	–	–	–
Nc1nc(N)c(-c2ccc(Cl)cc2)c(CCCc2ccccc2)n1	63 nM	15.1 nM	0.7 nM	90	21.6	243	170 nM	–	–	–	–	–	–	–	–	–	–	–	–	–
NC1=NC(c2ccc(Oc3ccccc3)cc2)N(c2cccc(Cl)c2)C(N)=N1 (centres undefined)	0.3 nM	0.9 nM	–	0.5	1.2	1.9	1.3 nM	4000 nM	1.6	1.2	>15.2	8.3	6.2	1.2	>15.2	>76.9	5300 nM	2.7 nM	> 50000 nM	3.9
Cc1nc(N)nc(N)c1-c1cccc(Cl)c1	9.8 nM	6.5 nM	1.9 nM	5.2	3.4	7.4	14 nM	–	–	–	–	–	–	–	–	–	–	–	–	–
COC(=O)CCCc1nc(N)nc(N)c1-c1cccc(Cl)c1	1.8 nM	0.77 nM	0.5 nM	3.6	1.5	5.4	2.7 nM	–	–	–	–	–	–	–	–	–	–	–	–	–
Nc1nc(N)c(-c2cccc(Cl)c2)c(CCOCCCOc2ccccc2)n1	1.3 nM	0.7 nM	0.4 nM	3.2	1.7	4.2	1.7 nM	6400 nM	1.7	2.2	5.2	14	18.3	1.4	3.3	42.9	4900 nM	–	–	–
NC1=NC(c2cccc(OCCCOc3cc(Cl)c(Cl)cc3Cl)c2)N(c2cccc(Cl)c2)C(N)=N1 (centres undefined)	2.2 nM	2 nM	–	0.6	0.5	1.1	4.5 nM	7000 nM	1.9	1.3	3.5	3.3	2.3	0.8	2.1	6	10000 nM	2.6 nM	18000 nM	0.7
NC1=NC(c2cccc(Oc3ccc(Cl)cc3)c2)N(c2ccc(Cl)cc2)C(N)=N1 (centres undefined)	151 nM	85.5 nM	–	108	61.1	86.4	121 nM	4000 nM	1.8	1	7.8	2.5	1.4	1.1	8.2	11.1	7000 nM	7.5 nM	31000 nM	5.4
NC1=NC(c2cccc(Oc3cc(Cl)cc(Cl)c3)c2)N(c2cccc(Cl)c2)C(N)=N1 (centres undefined)	0.6 nM	1 nM	–	0.3	0.6	1.5	2.7 nM	6000 nM	2.6	1.5	7.2	1.8	1.1	1.5	7.2	5.1	10000 nM	4.7 nM	28000 nM	2.6
CCc1nc(N)nc(N)c1-c1ccc(C)cc1	88 nM	6.9 nM	0.4 nM	220	17.2	710	284 nM	–	–	–	–	–	–	–	–	–	–	–	–	–
COC(=O)CCCc1nc(N)nc(N)c1-c1ccccc1	15 nM	3.3 nM	0.6 nM	25	5.5	40	24 nM	–	–	–	–	–	–	–	–	–	–	–	–	–
CCCC1(C)N=C(N)N=C(N)N1c1cccc(Cl)c1 (centres undefined)	33.1 nM	9.7 nM	–	7.2	2.1	8.53	39.4 nM	110000 nM	221	379	>1724	356	611	1.1	454	>2778	64000 nM	471 nM	> 500000 nM	102
NC1=NC(c2ccc(Oc3ccccc3)cc2)N(c2ccc(Cl)cc2)C(N)=N1 (centres undefined)	145 nM	29.3 nM	–	363	73.1	555	222 nM	7000 nM	1.8	1.5	>10.4	71.7	58.3	1	>7.2	>417	8600 nM	3.8 nM	> 50000 nM	9.5
CC1N=C(N)N=C(N)N1c1ccc(Cl)cc1 (centres undefined)	1580 nM	134 nM	4.1 nM	386	32.7	592	2430 nM	–	–	–	–	–	–	–	–	–	–	–	–	31
NC1=NC(c2cccc(Oc3cccc(C(F)(F)F)c3)c2)N(c2cccc(Cl)c2)C(N)=N1 (centres undefined)	0.6 nM	2 nM	–	0.2	0.7	1.8	4.8 nM	6000 nM	1.9	1.8	8.8	2	1.9	1.9	9.4	9.4	6400 nM	6.5 nM	30000 nM	2.4
CCCCCCc1nc(N)nc(N)c1-c1ccccc1	0.7 nM	0.4 nM	0.3 nM	–	–	–	1.4 nM	–	89.3	37.7	18.3	4467	1883	17.7	8.6	917	–	–	–	–
COc1ccc(CCCc2nc(N)nc(N)c2-c2cccc(Cl)c2)cc1	2.9 nM	1.3 nM	2.2 nM	1.3	0.6	0.9	2 nM	–	1.1	5.6	1.1	7.3	36.6	3.2	0.6	7.3	3000 nM	–	–	–
COC(=O)CCCc1nc(N)nc(N)c1-c1ccc(Cl)cc1	145 nM	29.3 nM	0.3 nM	483	97.7	1200	360 nM	–	–	–	–	–	–	–	–	–	–	–	–	–
